{
  "source": "ChEMBL document CHEMBL3994567",
  "about": "“Design and synthesis of selective, small molecule inhibitors of coactivator-associated arginine methyltransferase 1 (CARM1)” (Medchemcomm, 2016)",
  "key": {"[1]": {"target": "T1, Histone-arginine methyltransferase CARM1 (Homo sapiens, UniProt Q86X55)", "T1 sequence (Q86X55 whole entry)": "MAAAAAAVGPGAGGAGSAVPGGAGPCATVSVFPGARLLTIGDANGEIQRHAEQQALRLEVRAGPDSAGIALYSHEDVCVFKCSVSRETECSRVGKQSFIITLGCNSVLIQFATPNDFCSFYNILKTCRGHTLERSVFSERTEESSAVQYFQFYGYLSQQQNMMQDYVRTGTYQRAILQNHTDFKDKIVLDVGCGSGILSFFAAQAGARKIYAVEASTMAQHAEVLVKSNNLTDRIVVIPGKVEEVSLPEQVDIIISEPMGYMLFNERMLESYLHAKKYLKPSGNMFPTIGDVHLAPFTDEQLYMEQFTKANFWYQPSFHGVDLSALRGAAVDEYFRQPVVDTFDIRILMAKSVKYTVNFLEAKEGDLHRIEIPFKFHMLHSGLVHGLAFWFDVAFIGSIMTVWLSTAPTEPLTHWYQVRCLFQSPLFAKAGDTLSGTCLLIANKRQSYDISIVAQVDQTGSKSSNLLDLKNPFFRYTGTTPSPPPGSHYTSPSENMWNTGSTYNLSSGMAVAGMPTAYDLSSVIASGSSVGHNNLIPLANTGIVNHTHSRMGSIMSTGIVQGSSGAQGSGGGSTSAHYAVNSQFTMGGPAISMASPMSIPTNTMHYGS", "experiment": "Inhibition of CARM1 (unknown origin)", "in_short": "(§1)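 Radiometric methyltransfer assay. Enzyme transfers a tritiated methyl from ³H-SAM onto a biotin-labelled peptide substrate, with unlabelled SAM added when needed. The methylated peptide is captured in FlashPlate wells and counted by scintillation. IC50 comes from titrating compound under balanced conditions, with both peptide substrate and SAM at their Km concentrations.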"}, "[2]": {"target": "Protein arginine N-methyltransferase 5 (Homo sapiens, UniProt O14744)", "sequence (O14744 whole entry)": "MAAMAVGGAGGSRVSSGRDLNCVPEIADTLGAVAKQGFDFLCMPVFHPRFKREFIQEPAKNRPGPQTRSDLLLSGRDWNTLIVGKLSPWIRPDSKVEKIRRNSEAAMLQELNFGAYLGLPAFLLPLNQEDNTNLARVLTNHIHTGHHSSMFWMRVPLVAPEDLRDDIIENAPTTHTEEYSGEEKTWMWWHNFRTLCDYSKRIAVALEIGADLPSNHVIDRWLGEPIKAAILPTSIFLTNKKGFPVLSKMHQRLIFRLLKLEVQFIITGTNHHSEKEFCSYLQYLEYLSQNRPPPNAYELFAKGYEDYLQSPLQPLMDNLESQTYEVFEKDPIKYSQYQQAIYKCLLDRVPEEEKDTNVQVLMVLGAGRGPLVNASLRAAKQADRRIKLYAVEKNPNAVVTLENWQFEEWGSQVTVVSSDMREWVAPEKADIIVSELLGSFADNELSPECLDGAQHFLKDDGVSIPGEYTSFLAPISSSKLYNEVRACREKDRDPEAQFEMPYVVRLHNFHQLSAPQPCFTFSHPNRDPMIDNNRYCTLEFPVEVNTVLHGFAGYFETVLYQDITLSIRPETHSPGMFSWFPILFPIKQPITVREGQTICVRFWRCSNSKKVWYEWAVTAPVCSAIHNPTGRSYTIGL", "experiment": "Inhibition of PRMT5 (unknown origin)", "in_short": "as §1"}, "[3]": {"target": "T2, Histone-arginine methyltransferase CARM1 (Homo sapiens) (UniProt Q86X55)", "T2 sequence (whole entry)": "T1 sequence (Q86X55 whole entry)", "experiment": "Noncompetitive inhibition of CARM1 (unknown origin) at varying levels of peptide substrate and cofactor 3H-SAM by scintillation proximity assay"}},
  "note": "The source made the active and inactive calls. The rule behind the calls is not given here.",
  "data": [
    {"smiles": "CNCCN1CC(NCc2cccc(C(F)(F)F)c2)C1", "values": [
      {"measurement": "IC50", "setting": "[1]", "result": 94, "unit": "nM"}
    ]},
    {"smiles": "CNCCN1CCC(NCc2ccccc2)CC1", "values": [
      {"measurement": "IC50", "setting": "[2]", "result": "> 50000", "unit": "nM"},
      {"measurement": "IC50", "setting": "[1]", "result": 471, "unit": "nM"}
    ]},
    {"smiles": "CNCCN1CCC(NCc2cccc(C(F)(F)F)c2)CC1", "values": [
      {"measurement": "IC50", "setting": "[1]", "result": 302, "unit": "nM"}
    ]},
    {"smiles": "CNCCN1CC(NCc2cccc(Br)c2)C1", "values": [
      {"measurement": "IC50", "setting": "[1]", "result": 67, "unit": "nM"}
    ]},
    {"smiles": "CNCCN1CCC(NCc2cccc(OC(F)(F)F)c2)CC1", "values": [
      {"measurement": "IC50", "setting": "[1]", "result": 342, "unit": "nM"}
    ]},
    {"smiles": "CNCCN1CC(NCc2cccc(Cl)c2)C1", "values": [
      {"measurement": "IC50", "setting": "[1]", "result": 50, "unit": "nM"}
    ]},
    {"smiles": "CNCCN1CC(NCc2cccc(OC(F)(F)F)c2)C1", "values": [
      {"measurement": "IC50", "setting": "[1]", "result": 90, "unit": "nM"}
    ]},
    {"smiles": "CNCCN1CCC(NCc2cccc(-c3ccccc3)c2)CC1", "values": [
      {"measurement": "IC50", "setting": "[1]", "result": 330, "unit": "nM"}
    ]},
    {"smiles": "CNCCN1CC(NCc2cccc(F)c2)C1", "values": [
      {"measurement": "IC50", "setting": "[1]", "result": 130, "unit": "nM"}
    ]},
    {"smiles": "CNCCN1CC(OCc2cccc(OC(F)(F)F)c2)C1", "values": [
      {"measurement": "IC50", "setting": "[1]", "result": 144, "unit": "nM"}
    ]},
    {"smiles": "CNCCN1CCC(NCc2cccc(Cl)c2)CC1", "values": [
      {"measurement": "IC50", "setting": "[1]", "result": 157, "unit": "nM"}
    ]},
    {"smiles": "CNCCN1CCC(NCc2cccc(Br)c2)CC1", "values": [
      {"measurement": "IC50", "setting": "[2]", "result": "> 50000", "unit": "nM"},
      {"measurement": "inhibition", "setting": "[3]", "result": "Active"},
      {"measurement": "IC50", "setting": "[1]", "result": 94, "unit": "nM"}
    ]},
    {"smiles": "CNCCN1CCC(NCc2cccc(F)c2)CC1", "values": [
      {"measurement": "IC50", "setting": "[1]", "result": 223, "unit": "nM"}
    ]}
  ]
}
